Hits are enriched below; roughly 2.2% of the tested compounds scored in any of these assays.
EBV gp42 inh = blocks Epstein-Barr virus glycoprotein 42 binding | Q1HVG2 | Fluorescence polarization binding assay, mP read-out | inhibition, % (tested at 21.74 µM) | 0.42% of 220,000 active; in the data active means inhibition above about 50%
Target sequence (Q1HVG2 whole entry, looked up): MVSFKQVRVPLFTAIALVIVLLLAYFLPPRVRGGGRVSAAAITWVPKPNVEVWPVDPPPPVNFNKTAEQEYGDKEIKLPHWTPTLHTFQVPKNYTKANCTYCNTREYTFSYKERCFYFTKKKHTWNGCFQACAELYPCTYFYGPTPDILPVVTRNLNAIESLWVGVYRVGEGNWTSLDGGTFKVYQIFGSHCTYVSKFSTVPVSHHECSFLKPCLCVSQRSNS
Mcl1 Bid PPI = disrupts binding of human Mcl-1 to Bid peptide; inhibition, % at 21.7 µM; 0.97% of 220,000 active; Q07820; TR-FRET Mcl-1/Bid-Dy647 peptide binding, 1536-well;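 active means compounds that cut the binding signal by more than half at the single screening dose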;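 further: His-tagged Mcl-1 with europium anti-His antibody binding Bid BH3 peptide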
MCL1-BIM inh = disrupts human MCL1 binding to BIM-BH3 peptide; Q07820; GST-MCL1 / FITC-Bim-BH3 fluorescence polarization; inhibition, % at 10.9 µM; 0.68% of 320,000 active; AID 2057;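 active means inhibition above the mean inhibition of all tested compounds plus 3 SD, set per campaign, cut at about 40% in these data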;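 further: higher means more loss of mP so more displacement of Bim peptide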
Mcl-1 Bim block = disrupts Bim peptide binding to human Mcl-1; Bead-based flow cytometry, Bim peptide-Mcl-1 binding; inhibition, % at 10 µM; 0.1% of 190,000 active; Q07820; in the data active means inhibition above about 40%
RBBP9 inhibitor = blocks human serine hydrolase RBBP9; O75884; recombinant RBBP9, FP-Rh probe fluorescence polarization; inhibition, % at 7.94 µM; 0.2% of 220,000 active;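 active means inhibition above the campaign mean of all tested compounds plus 3 SD, cut at about 14% in these data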
Target sequence (O75884 whole entry, looked up): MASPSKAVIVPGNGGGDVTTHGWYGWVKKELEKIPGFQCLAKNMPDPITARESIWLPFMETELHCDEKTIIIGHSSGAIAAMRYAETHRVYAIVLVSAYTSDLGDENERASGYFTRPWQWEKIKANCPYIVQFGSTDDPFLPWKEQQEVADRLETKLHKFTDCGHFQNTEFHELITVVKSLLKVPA
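System: RBBP9 protein / Quantity: 2.5 µM RBBP9 dispensing solution, before mixing / Also added: Serine-hydrolase probe FP-Rh, 375 nM pre-mixing / Dosing: 7.94 µM single dose, 0.794% DMSO / Timing: enzyme-compound preincubation 30 min, then probe labeling 45 min, 25 °C / Signal: FP readout at 525/598 nm / Controls: DMSO-treated enzyme wells and wells lacking RBBP9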
Mcl1 Noxa PPI = disrupts binding of human Mcl-1 to Noxa peptide | inhibition, % at 21.7 µM | AID 1022 | TR-FRET Mcl-1/Noxa peptide binding, 2 h | 1.5% of 220,000 active | Q07820;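 active means compounds that cut the protein-peptide binding signal by more than 50% relative to plate controls in a single-dose test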;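 further: His-tagged Mcl-1 with rhodamine Noxa BH3 peptide and terbium anti-His antibody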
BCLXL inh confirm = Bcl-xL (human) inhibition, MCL1 counter-screen confirmation. shares compounds with MCL1-BIM inh. 54% of 1,700 active. GST-Bcl-xL / FITC-Bim BH3 peptide FP binding. AID 2166. inhibition, % at 10.9 µM;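 active means inhibition above a cutoff equal to the mean inhibition of all tested compounds plus 3 SD, cut at about 30% in these data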
Target sequence (Q07817 whole entry, looked up): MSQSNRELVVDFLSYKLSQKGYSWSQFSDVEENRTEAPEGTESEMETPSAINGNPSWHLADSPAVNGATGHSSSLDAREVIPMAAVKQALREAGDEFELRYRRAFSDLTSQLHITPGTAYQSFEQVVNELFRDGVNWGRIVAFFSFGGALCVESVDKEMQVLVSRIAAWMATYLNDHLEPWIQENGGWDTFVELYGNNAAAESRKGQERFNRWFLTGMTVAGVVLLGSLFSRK
MCL1 BIM confirm = MCL1-BIM-BH3 interaction inhibition, confirmation. shares compounds with MCL1-BIM inh. GST-MCL1 / FITC-Bim-BH3 fluorescence polarization. inhibition, % at 10.9 µM. 61% of 1,700 active;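 active means inhibition above the average of all tested compounds plus 3 SD, cut at about 40% in these data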
Hits are given with their value; n = inactive; x = not tested or not shown; + = active, no number; ! = not active in a repeat.

SMILES	EBV gp42 inh	Mcl1 Bid PPI	MCL1-BIM inh	Mcl-1 Bim block	RBBP9 inhibitor	Mcl1 Noxa PPI	BCLXL inh confirm	MCL1 BIM confirm
Cc1ccc(S(=O)(=O)Cc2ccc(C(=O)N3CCC4(CC3)OCCO4)o2)cc1	n	n	n	n	n	n	x	x
C1CCC2S[C@H]3CCCCC3NC2C1 (stereo partly drawn)	n	n	n	x	n	n	x	x
O=C1NC(=O)N(c2ccc(Cl)cc2)C(=O)/C1=C\c1ccc(Sc2nc3ccccc3[nH]2)o1	n	n	74	n	n	68	n	64
COc1ccc(OC)c(N2C(=O)NC(=O)/C(=C/c3ccc([N+](=O)[O-])s3)C2=O)c1	n	n	46	n	n	69	76	108
O=C1C=C2C=C[C@@H]3CC2(O1)[C@H]1CCCCN31	x	x	125	x	x	x	n	n
N#CC(C#N)=Cc1ccc(C=C(C#N)C#N)cc1	n	n	x	x	n	n	x	x
CC(C)C[C@H]1C(=O)N2CCC[C@H]2[C@]2(O)O[C@](NC(=O)[C@@H]3C=C4c5cccc6[nH]cc(c56)C[C@H]4N(C)C3)(C(C)C)C(=O)N12	x	x	+	x	x	x	93	114
O=C(O)Cn1cc(/C=C2\C(=O)NC(=O)N(c3ccc(Cl)cc3)C2=O)c2ccccc21	x	x	n	x	x	x	x	x
CN(C)C1C(=O)C(C(N)=O)=C(O)C2(O)C(=O)C3=C(O)c4c(O)cccc4C(C)(O)C3C(O)C12 (stereo not drawn)	x	x	105	x	x	x	33	84
Cc1cc(N2CCCC2)ccc1C=C(C#N)C#N	85	n	180	n	n	n	85	108
Oc1c(Br)c(Br)c(Br)c(Br)c1Br	x	x	73	x	x	x	n	55
CC1(O)CCN2C(=O)CCc3cccc1c32 (stereo not drawn)	x	x	66	x	x	x	n	n
O=C1NC(=S)N(c2ccc(F)cc2)C(=O)/C1=C/c1ccco1	x	x	68	x	x	x	73	62
CN1CCN(c2ccc(S(C)(=O)=O)cc2[N+](=O)[O-])CC1	n	n	n	n	n	n	x	x
CC(C)n1nnnc1CN1CCN(C)CC1	n	n	n	n	n	n	x	x
CCOC(=O)[C@]1(C#N)[C@@H]2C=CC(C(C)=O)=CN2[C@@H](C(N)=O)[C@@H]1c1ccsc1	71	n	96	n	n	n	108	145
COc1c(C)cc(C(=O)C2CCCN(Cc3ccccn3)C2)cc1C (stereo not drawn)	n	n	n	n	n	n	x	x
C[n+]1c2ccccc2nc2ccc(NCCO)cc21	x	x	82	x	x	x	78	84
CCCN1CCc2cccc3c2[C@H]1Cc1ccc(O)c(O)c1-3	x	x	46	x	x	x	54	85
CN1C[C@H](CNC(=O)OCc2ccccc2)C[C@@H]2c3cccc4c3c(cn4C)C[C@H]21	n	n	67	n	n	n	n	n
Cc1cc(C(=O)OCC(=O)Nc2ccc(F)cc2)c(C)n1C1CC1	x	x	n	x	x	x	x	x
Cc1ccc(NC2=NCCCS2)c(C)c1C	n	n	n	n	n	n	x	x
CN1C(=O)C(=Cc2cn(CC(=O)N3CCCC3)c3ccccc23)C(=O)N(C)C1=O	x	x	n	x	x	x	x	x
Cc1cc([P+](=O)O)c(C)n1-c1ccc(Br)cc1	n	n	n	n	n	n	x	x
Cc1nn(Cc2ccccc2)c(C)c1C(=O)OCC(=O)NC1CCS(=O)(=O)C1 (stereo not drawn)	n	n	n	n	n	n	x	x
SMILES	EBV gp42 inh	Mcl1 Bid PPI	MCL1-BIM inh	Mcl-1 Bim block	RBBP9 inhibitor	Mcl1 Noxa PPI	BCLXL inh confirm	MCL1 BIM confirm
CCOC(=O)C1SC2(C(F)F)CC1(O)c1c(c(OC)c3occc3c1OC)O2 (stereo not drawn)	n	n	n	n	n	n	x	x
Cc1ccc2cc(C=C(C#N)C#N)c(Cl)nc2c1	n	n	+	n	n	n	n	n
CNc1ccc2nc3ccccc3[n+](C)c2c1	x	x	185	x	x	x	118	169
COc1ccc(Oc2cc(NC(=O)c3nn(C)cc3[N+](=O)[O-])cc([N+](=O)[O-])c2)cc1	n	n	n	n	n	n	x	x
CCN(CC)c1ccc(C=C2C(=O)NC(=S)NC2=O)cc1	n	n	n	x	n	n	x	x
Cn1cc(/C=C2\C(=O)NC(=O)N(c3ccccc3)C2=O)c2ccccc21	x	x	182	x	x	x	60	64
C=CCN=C(SCC(=O)c1ccc(Cl)cc1)c1c(O)n(C)c(=O)n(C)c1=O	n	n	n	x	n	n	x	x
CN1CCc2nc(SCc3cccc(Br)c3)c(C#N)cc2C1	n	n	n	x	n	n	x	x
COc1ccc(OC)c(N2C(=O)/C(=C/c3ccco3)C(=O)NC2=S)c1	x	x	87	x	x	x	71	78
COc1ccc(N2C(=O)/C(=C/c3cc(C)n(-c4ccc(C)cn4)c3C)C(=O)NC2=S)c(OC)c1	n	n	n	n	n	n	x	x
CCC(CO)NC(=O)C1C=C2c3cccc4[nH]cc(c34)CC2N(C)C1 (stereo not drawn)	n	n	47	x	n	n	96	111
COc1cc(/C=C2\C(=O)NC(=O)N(c3ccccc3)C2=O)c([N+](=O)[O-])cc1OC	n	n	x	n	n	n	x	x
ClCCOCOCCCl	x	x	n	x	x	x	x	x
C=C1C[C@@H]2[C@H](CC[C@]3(C)C(=O)CC[C@@H]23)[C@@]2(C)C=CC(=O)C=C12	n	n	n	n	n	n	x	x
Cc1c(Cl)cccc1N1C(=O)NC(=O)/C(=C\c2cc(C)n(-c3cccc(C(=O)O)c3C)c2C)C1=O	x	x	n	x	x	x	x	x
CC[C@@H](CO)NC(=O)[C@@H]1C=C2c3cccc4c3c(cn4C)C[C@H]2N(C)C1	53!	n	171	n	n	n	n	42
CC1=NN=C(c2ccc(N)cc2)c2cc3c(cc2C1)OCO3	x	x	n	x	x	x	x	x
CCOc1ccc(-n2c(O)c(/C=C3\C=Nc4ccccc43)c(=O)[nH]c2=O)cc1	x	x	79	x	x	x	n	n
CN1C(=O)C2C[C@@]3(Br)c4ccccc4N(OOSc4ccccc4)[C@H]3N2C(=O)[C@@H]1Cc1ccccc1 (stereo partly drawn)	x	x	n	x	x	x	x	x
CC(C)CN(CC(C)C)c1ccc(C=C2C(=O)NC(=S)NC2=O)cc1[N+](=O)[O-]	n	n	70	n	n	n	42	97
COc1ccc2c(c1O)-c1c(OC)c(OC)cc3c1[C@H](C2)N(C)CC3	x	x	n	x	x	x	x	x
CN1CCN(c2ccc([N+](=O)[O-])c3no[n+]([O-])c23)CC1	141	n	+	x	n	n	149	180
CNC(C(=O)c1ccccc1)C(OC(C)C)c1ccc(Cl)cc1 (stereo not drawn)	n	n	n	n	n	n	x	x
Nc1c(C(=O)NCC2CCCO2)c2nc3ccccc3nc2n1Cc1ccco1 (stereo not drawn)	n	n	58	x	n	55	n	n
CCN1C(=O)NC(=O)/C(=C\c2cn(CC(=O)N3CCCCC3C)c3ccccc23)C1=O (stereo not drawn)	x	x	81	x	x	x	162	+
